Active and inactive are the calls of the source. The rule behind the calls is not given here. *1 amine or outer side, *2 acyl side, *3 side chain or, on linkers, in order; H or OH if unused. Where a SMILES comes first, the peptide text is derived from it. The star is where a group is joined. X1 = O=c1cc(N2CCOCC2)oc2c(-c3ccc(CO*)cc3)cccc12; Morpholide = C1CN(*)CCO1; CO = O=C([*:1])[*:2]
How the values were obtained:
C4-2 [1] = experiment: Inhibition of PI3 kinase in human C4-2 cells assessed as reduction of p-Akt T308 level after 30 mins by Western blotting; assay type: cell-based
C4-2 [2] = experiment: Inhibition of PI3 kinase in human C4-2 cells assessed as complete reduction of p-Akt T308 level at 30 µM after 30 mins by Western blotting; assay type: cell-based
BT-549 [3] = experiment: Inhibition of PI3 kinase in human BT549 cells assessed as reduction of p-Akt T308 level after 30 mins by Western blotting; assay type: cell-based
BT-549 [4] = experiment: Inhibition of PI3 kinase in human BT549 cells assessed as complete reduction of p-Akt T308 level at 30 µM after 30 mins by Western blotting; assay type: cell-based
LNCaP = experiment: Inhibition of PI3 kinase in human LNCaP cells assessed as reduction of p-Akt T308 level after 3 hrs by Western blotting; assay type: cell-based
Method in brief: (§1)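 Cells at ~80% confluence (48 h after seeding 4×10^5 per 6 cm dish), kept serum-free (LNCaP in T-Medium with 2.5% FBS; U-87 MG in DMEM) and dosed over a concentration range for 3 h, PBS control; p-Akt T308 by Western blot, three independent experiments.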

C4-2 [5] = experiment: Inhibition of PI3 kinase in human C4-2 cells assessed as reduction of p-Akt T308 level at 30 uM by Western blotting; assay type: cell-based; conditions: TDE = time-dependent effect
BT-549 [6] = experiment: Inhibition of PI3 kinase in human BT549 cells assessed as reduction of p-Akt T308 level at 30 uM after 30 mins to 6 hrs by Western blotting; assay type: cell-based
Method in brief: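 Serum-free BT-549 cells (RPMI 1640, 10% FBS, insulin during growth) exposed from 30 min to 6 h, PBS control; p-Akt T308 Western blot of cleared lysates, representative of three independent experiments.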

LNCaP C4-2 [7] = experiment: Induction of apoptosis in human C4-2 cells expressing Luc-BAD assessed as increase in cleavage of PARP at 3 to 50 uM after 6 hrs by Western blotting; assay type: functional, cell-based
Method in brief: (§2)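 C4-2LucBAD cells seeded 4×10^5 per 6 cm dish, grown 48 h in RPMI 1640/10% FBS to ~80% confluence, then serum-free 18 h; treated 6 h (DMSO control). Caspase 3 fluorescence read every 15 min for 1 h, arbitrary units, means ± SEM, n=2; cleaved PARP (89 kDa) by Western blot of same samples.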

BT-549 [8] = experiment: Inhibition of PI3 kinase in human BT549 cells assessed as reduction of p-Akt T308 level after 3 hrs by Western blotting; assay type: cell-based; method in brief: as §1
LNCaP C4-2 [9] = experiment: Induction of apoptosis in human C4-2 cells expressing Luc-BAD assessed as increase in caspase activity at 3 to 50 uM after 6 hrs by Caspase 3 assay; assay type: functional, cell-based; method in brief: as §2
BT-549 [10] = experiment: Inhibition of PI3 kinase in human BT549 cells exposed to C4-2 cells conditioned medium pre-incubated with compound for 6 hrs assessed as reduction of p-Akt T308 level by Western blotting; assay type: cell-based
Method in brief: (§3)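 Compound incubated 6 h at 37 °C, 5% CO2 in serum-free medium on C4-2 or BT-549 cells; medium then transferred to BT-549 cells for 3 h, PBS control; p-Akt T308 by Western blot.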

BT-549 [11] = experiment: Inhibition of PI3 kinase in human BT549 cells exposed to 10 uM compound pre-incubated in absence of PSA for 6 hrs assessed as reduction of p-Akt T308 levels after 30 mins by Western blotting; assay type: cell-based
Method in brief: (§4)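 Compound pre-incubated 6 h at 37 °C in 50 mM Tris-HCl, 0.1 M NaCl, pH 7.8 with purified active human semen PSA (0–104 ng/mL), then added to BT-549 cells for 30 min, DMSO control; p-Akt T308 Western blot, three independent experiments.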

C4-2 [12] = experiment: Inhibition of PI3 kinase in human C4-2 cells expressing Luc-BAD assessed as reduction of p-Akt T308 level after 3 hrs by Western blotting; assay type: cell-based
Method in brief: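 Serum-free C4-2LucBAD cells (18 h starvation, RPMI 1640 base) dosed over a concentration range for 3 h, PBS control; p-Akt T308 immunoblot of lysates.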

BT-549 [13] = experiment: Inhibition of PI3 kinase in human BT549 cells exposed to 10 uM compound pre-incubated with 0.5 to 10^4 ng/mL PSA for 6 hrs assessed as reduction of p-Akt T308 levels after 30 mins by Western blotting; assay type: cell-based; method in brief: as §4
BT-549 [14] = experiment: Inhibition of PI3 kinase in human BT549 cells exposed to BT549 cells conditioned medium pre-incubated with compound for 6 hrs assessed as reduction of p-Akt T308 level by Western blotting; assay type: cell-based; method in brief: as §3
U-87 = experiment: Inhibition of PI3 kinase in human U-87 cells assessed as reduction of p-Akt T308 level after 3 hrs by Western blotting; assay type: cell-based; method in brief: as §1
[15] = Prodrug activation in medium conditioned with human BT549 cells assessed as concentration of 4-(2-morpholino-4-oxo-4H-chromen-8-yl) benzyl-2-amino-4-methylpentanoate at 30 uM from 30 mins to 6 hrs by LC-ESI-MS analysis; assay type: cell-based; conditions: bt-549, 30 µM
Method in brief: (§5)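 Serum-free C4-2 or BT-549 cultures given compound, PBS control; media sampled at 30 min, 3 and 6 h. Released drug quantified by C18 UHPLC (water/methanol, 0.1% formic acid gradient) with positive ESI high-resolution Orbitrap MS at mass 496.2569, against standard curve; means ± SEM, n=3.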

C4-2 [16] = experiment: Inhibition of PI3 kinase in human C4-2 cells assessed as reduction of p-Akt T308 level after 3 hrs by Western blotting; assay type: cell-based
[17] = Prodrug activation in medium conditioned with human C4-2 cells assessed as concentration of 4-(2-morpholino-4-oxo-4H-chromen-8-yl) benzyl-2-amino-4-methylpentanoate at 30 uM from 30 mins to 6 hrs by LC-ESI-MS analysis; assay type: cell-based; conditions: c4-2, 30 µM; method in brief: as §5

Row | Drug metabolism [15] | Drug metabolism [17] | Structure (SMILES) | inhibition (C4-2 [1]) | inhibition (C4-2 [2]) | inhibition (BT-549 [3]) | inhibition (BT-549 [4]) | inhibition (LNCaP) | inhibition (C4-2 [5]) | inhibition (BT-549 [6]) | Activity (LNCaP C4-2 [7]) | inhibition (BT-549 [8]) | Activity (LNCaP C4-2 [9]) | inhibition (BT-549 [10]) | inhibition (BT-549 [11]) | inhibition (C4-2 [12]) | inhibition (BT-549 [13]) | inhibition (BT-549 [14]) | inhibition (U-87) | inhibition (C4-2 [16])
1 |  |  | CC(C)C[C@H](N)C(=O)OCc1ccc(-c2cccc3c(=O)cc(N4CCOCC4)oc23)cc1 | Dose-dependent effect | Active | Dose-dependent effect | Active |  |  |  |  |  |  |  |  |  |  |  |  | 
2 | Not Active | Active | CC(C)C[C@H](NC(=O)[C@H](CCCCN)NC(=O)[C@H](CO)NC(=O)[C@H](CO)NC(=O)[C@H](Cc1cnc[nH]1)NC(=O)[C@H](CCC(=O)O)NC(=O)[C@H](CC(C)C)NC(=O)N1CCOCC1)C(=O)N[C@@H](CCC(N)=O)C(=O)N[C@@H](CC(C)C)C(=O)OCc1ccc(-c2cccc3c(=O)cc(N4CCOCC4)oc23)cc1 ({Morpholide-CO}-LEHSSKLQL-X1) |  |  |  |  | Dose-dependent effect | tde | inactive | Active | inactive | Active | Active | inactive | Dose-dependent effect | Active | inactive | inactive | Dose-dependent effect

From ChEMBL document CHEMBL2169799, “Synthesis and characterization of a novel prostate cancer-targeted phosphatidylinositol-3-kinase inhibitor prodrug” (J Med Chem, 2012)
